Source: ChEMBL document CHEMBL5058577, “EUbOPEN Chemogenomics Library 2 (Multiplex)” (2022)

Test system: Fibroblast
Experiment: Multiplex assay against human fibroblast
Type: toxicity, cell-based
Outline: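 Cells stained live at seeding with Hoechst33342, BioTracker Green Microtubule Cytoskeleton Dye, MitoTracker Red and Annexin V Alexa Fluor 680 were imaged on a CQ1 microscope at 37°C and 5% CO2 after compound addition. Their classification by CellPathfinder machine-learning gating ran from Hoechst high-intensity objects versus normal cells, to healthy, pyknosed or fragmented nuclei among normal cells, to mitotic or apoptotic among pyknosed cells. Tubulin, mitochondrial-mass and membrane-permeability phenotypes are per cents of healthy-nucleus cells.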

[1] = 12 h, 1 µM, compound concentration 1 uM, replicate 1
[2] = 12 h, 1 µM, compound concentration 1 uM, replicate 2
[3] = 12 h, 10 µM, compound concentration 10 uM, replicate 1
[4] = 12 h, 10 µM, compound concentration 10 uM, replicate 2
[5] = 24 h, 1 µM, compound concentration 1 uM, replicate 1
[6] = 24 h, 1 µM, compound concentration 1 uM, replicate 2
[7] = 24 h, 10 µM, compound concentration 10 uM, replicate 1
[8] = 24 h, 10 µM, compound concentration 10 uM, replicate 2
[9] = 48 h, 1 µM, compound concentration 1 uM, replicate 1
[10] = 48 h, 1 µM, compound concentration 1 uM, replicate 2
[11] = 48 h, 10 µM, compound concentration 10 uM, replicate 1
[12] = 48 h, 10 µM, compound concentration 10 uM, replicate 2

COC[C@@H](c1ccc(C(F)(F)F)cc1)N1CCN(C2(C)CCN(C(=O)c3c(C)ncnc3C)CC2)C[C@@H]1C.O=C(O)/C=C\C(=O)O [VICRIVIROC MALEATE]
Population Apoptotic (%) [1]: 36%
Population Fragmented Nuclei (%) [1]: 23%
Population Healthy Nuclei (%) [1]: 53%
Population Hoechst High Intensity Objects (%) [1]: 4%
Population Membrane Permeable-Phenotype (%) [1]: 2%
Population Mitochondria Different-Phenotype (%) [1]: 11%
Population Mitotic Cells (%) [1]: 63%
Population Normal (%) [1]: 95%
Population Pyknosed Nuclei (%) [1]: 22%
Population Tubulin-Different-Phenotype (%) [1]: 16%
Total Cell Count [1]: 138
Population Healthy Nuclei (%) [2]: 51%
Population Membrane Permeable-Phenotype (%) [2]: 5%
Population Mitochondria Different-Phenotype (%) [2]: 13%
Population Pyknosed Nuclei (%) [2]: 25%
Population Tubulin-Different-Phenotype (%) [2]: 41%
Total Cell Count [2]: 190
Population Apoptotic (%) [3]: 58%
Population Fragmented Nuclei (%) [3]: 26%
Population Healthy Nuclei (%) [3]: 59%
Population Hoechst High Intensity Objects (%) [3]: 17%
Population Membrane Permeable-Phenotype (%) [3]: 2%
Population Mitochondria Different-Phenotype (%) [3]: 4%
Population Mitotic Cells (%) [3]: 41%
Population Normal (%) [3]: 82%
Population Pyknosed Nuclei (%) [3]: 14%
Population Tubulin-Different-Phenotype (%) [3]: 45%
Total Cell Count [3]: 208
Population Apoptotic (%) [4]: 33%
Population Fragmented Nuclei (%) [4]: 48%
Population Healthy Nuclei (%) [4]: 33%
Population Hoechst High Intensity Objects (%) [4]: 20%
Population Membrane Permeable-Phenotype (%) [4]: 12%
Population Mitotic Cells (%) [4]: 66%
Population Normal (%) [4]: 79%
Population Pyknosed Nuclei (%) [4]: 18%
Population Tubulin-Different-Phenotype (%) [4]: 67%
Total Cell Count [4]: 186
Population Apoptotic (%) [5]: 66%
Population Fragmented Nuclei (%) [5]: 21%
Population Healthy Nuclei (%) [5]: 57%
Population Hoechst High Intensity Objects (%) [5]: 3%
Population Membrane Permeable-Phenotype (%) [5]: 1%
Population Mitochondria Different-Phenotype (%) [5]: 7%
Population Mitotic Cells (%) [5]: 33%
Population Normal (%) [5]: 96%
Population Pyknosed Nuclei (%) [5]: 20%
Population Tubulin-Different-Phenotype (%) [5]: 18%
Total Cell Count [5]: 138
Population Apoptotic (%) [6]: 30%
Population Fragmented Nuclei (%) [6]: 28%
Population Healthy Nuclei (%) [6]: 50%
Population Membrane Permeable-Phenotype (%) [6]: 8%
Population Mitochondria Different-Phenotype (%) [6]: 20%
Population Mitotic Cells (%) [6]: 69%
Population Pyknosed Nuclei (%) [6]: 21%
Population Tubulin-Different-Phenotype (%) [6]: 41%
Total Cell Count [6]: 204
Population Apoptotic (%) [7]: 73%
Population Fragmented Nuclei (%) [7]: 23%
Population Healthy Nuclei (%) [7]: 64%
Population Hoechst High Intensity Objects (%) [7]: 12%
Population Membrane Permeable-Phenotype (%) [7]: 0%
Population Mitochondria Different-Phenotype (%) [7]: 5%
Population Mitotic Cells (%) [7]: 26%
Population Normal (%) [7]: 87%
Population Pyknosed Nuclei (%) [7]: 11%
Population Tubulin-Different-Phenotype (%) [7]: 42%
Total Cell Count [7]: 196
Population Apoptotic (%) [8]: 42%
Population Fragmented Nuclei (%) [8]: 46%
Population Healthy Nuclei (%) [8]: 39%
Population Hoechst High Intensity Objects (%) [8]: 21%
Population Membrane Permeable-Phenotype (%) [8]: 8%
Population Mitochondria Different-Phenotype (%) [8]: 12%
Population Mitotic Cells (%) [8]: 57%
Population Normal (%) [8]: 78%
Population Pyknosed Nuclei (%) [8]: 14%
Population Tubulin-Different-Phenotype (%) [8]: 60%
Total Cell Count [8]: 183
Population Apoptotic (%) [9]: 59%
Population Fragmented Nuclei (%) [9]: 21%
Population Healthy Nuclei (%) [9]: 56%
Population Hoechst High Intensity Objects (%) [9]: 3%
Population Membrane Permeable-Phenotype (%) [9]: 0%
Population Mitochondria Different-Phenotype (%) [9]: 7%
Population Mitotic Cells (%) [9]: 40%
Population Normal (%) [9]: 96%
Population Pyknosed Nuclei (%) [9]: 21%
Population Tubulin-Different-Phenotype (%) [9]: 34%
Total Cell Count [9]: 127
Population Apoptotic (%) [10]: 53%
Population Fragmented Nuclei (%) [10]: 33%
Population Healthy Nuclei (%) [10]: 50%
Population Hoechst High Intensity Objects (%) [10]: 5%
Population Membrane Permeable-Phenotype (%) [10]: 9%
Population Mitochondria Different-Phenotype (%) [10]: 19%
Population Mitotic Cells (%) [10]: 46%
Population Normal (%) [10]: 95%
Population Pyknosed Nuclei (%) [10]: 15%
Population Tubulin-Different-Phenotype (%) [10]: 58%
Total Cell Count [10]: 180
Population Apoptotic (%) [11]: 73%
Population Fragmented Nuclei (%) [11]: 23%
Population Healthy Nuclei (%) [11]: 65%
Population Hoechst High Intensity Objects (%) [11]: 14%
Population Membrane Permeable-Phenotype (%) [11]: 0%
Population Mitochondria Different-Phenotype (%) [11]: 5%
Population Mitotic Cells (%) [11]: 26%
Population Normal (%) [11]: 85%
Population Pyknosed Nuclei (%) [11]: 10%
Population Tubulin-Different-Phenotype (%) [11]: 48%
Total Cell Count [11]: 206
Population Apoptotic (%) [12]: 53%
Population Fragmented Nuclei (%) [12]: 54%
Population Healthy Nuclei (%) [12]: 35%
Population Hoechst High Intensity Objects (%) [12]: 20%
Population Membrane Permeable-Phenotype (%) [12]: 9%
Population Mitochondria Different-Phenotype (%) [12]: 10%
Population Mitotic Cells (%) [12]: 46%
Population Normal (%) [12]: 79%
Population Pyknosed Nuclei (%) [12]: 9%
Population Tubulin-Different-Phenotype (%) [12]: 61%
Total Cell Count [12]: 193
